# Screening results from PubChem BioAssay.
# Hits are enriched below; roughly 12% of the tested compounds scored in any of these assays.
# RAM inhibit: yeast RAM network inhibition | S. cerevisiae dse1pr::URA3 reporter, 5-FOA growth OD615, 2 d; analog-sensitive cbk1-as2 kinase mutant strain | inhibition, % at 50 µM | hit rate 1.8% among 190,000;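 active means inhibition above a set limit, 3 SD over mean compound inhibition, cut at about 8.4% in these data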;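 further: 0% = DMSO-only wells with no growth and 100% = 10 µM 1-NA-PP1 full growth; inhibition rescues growth on 5-FOA so higher OD means more RAM inhibition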
# ABCB1 inh: blocks JC-1 efflux by human ABCB1 transporter; P08183; CCRF-Adr cells, flow cytometry; inhibition, % at 6.6 µM; hit rate 0.067% among 190,000; AID 1326; in the data active means inhibition above about 40%;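 further: 0% = vehicle and 100% = reference inhibitor; higher value means more JC-1 retained so stronger ABCB1 efflux block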
# Target sequence (P08183 whole entry, looked up): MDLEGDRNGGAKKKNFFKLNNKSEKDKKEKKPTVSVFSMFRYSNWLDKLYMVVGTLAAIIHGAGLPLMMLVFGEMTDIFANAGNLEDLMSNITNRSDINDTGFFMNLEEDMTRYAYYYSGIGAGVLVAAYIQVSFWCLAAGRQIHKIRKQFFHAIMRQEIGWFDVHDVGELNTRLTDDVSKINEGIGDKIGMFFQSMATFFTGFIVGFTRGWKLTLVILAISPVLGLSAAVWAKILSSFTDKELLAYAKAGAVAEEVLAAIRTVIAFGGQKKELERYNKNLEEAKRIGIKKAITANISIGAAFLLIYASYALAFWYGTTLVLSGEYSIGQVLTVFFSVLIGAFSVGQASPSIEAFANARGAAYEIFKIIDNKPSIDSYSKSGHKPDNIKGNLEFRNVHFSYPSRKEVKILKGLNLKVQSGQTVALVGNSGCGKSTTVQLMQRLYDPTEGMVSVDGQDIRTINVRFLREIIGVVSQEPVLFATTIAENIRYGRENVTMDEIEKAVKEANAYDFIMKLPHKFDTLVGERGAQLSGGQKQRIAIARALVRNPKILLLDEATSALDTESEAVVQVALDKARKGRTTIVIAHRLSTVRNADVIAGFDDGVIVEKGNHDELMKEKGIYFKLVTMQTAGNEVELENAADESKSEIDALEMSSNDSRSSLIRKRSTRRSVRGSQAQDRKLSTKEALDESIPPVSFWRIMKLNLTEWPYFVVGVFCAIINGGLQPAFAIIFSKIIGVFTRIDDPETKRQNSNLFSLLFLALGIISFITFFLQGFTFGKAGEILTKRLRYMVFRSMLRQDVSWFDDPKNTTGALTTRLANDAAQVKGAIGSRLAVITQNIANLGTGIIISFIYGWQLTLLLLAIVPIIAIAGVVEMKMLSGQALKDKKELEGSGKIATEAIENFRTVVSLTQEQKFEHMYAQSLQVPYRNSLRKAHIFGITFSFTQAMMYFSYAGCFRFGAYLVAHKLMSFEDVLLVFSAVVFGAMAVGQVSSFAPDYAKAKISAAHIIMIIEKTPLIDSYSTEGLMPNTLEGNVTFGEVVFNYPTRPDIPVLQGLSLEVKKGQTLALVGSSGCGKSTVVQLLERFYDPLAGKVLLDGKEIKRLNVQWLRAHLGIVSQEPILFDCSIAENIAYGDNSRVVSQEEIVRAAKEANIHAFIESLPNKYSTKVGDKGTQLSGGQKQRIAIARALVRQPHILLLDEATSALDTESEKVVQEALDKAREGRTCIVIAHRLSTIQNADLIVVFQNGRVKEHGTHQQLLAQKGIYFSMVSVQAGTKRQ
# L major viab: reduces viability of Leishmania major promastigotes | resazurin fluorescence viability | inhibition, % at 10 µM | hit rate 9% among 200,000 | AID 1063; in the data active means inhibition above about 50%;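 further: promastigotes grown with compound for 44 hours at 28 °C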
# ABCG2 inh: inhibitors of human ABCG2 transporter, ABCB1 counter-screen. Q9UNQ0. IgMXP3 cells, JC-1 efflux, flow cytometry. inhibition, % at 6.6 µM. hit rate 0.1% among 190,000. AID 1325;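 active means inhibition above 80%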;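 further: 0% = DMSO and 100% = nicardipine control wells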
#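 Test system: IgMXP3 cells (ABCG2) mixed with DDAO far-red-labelled CCRF-Adr cells (ABCB1). Reagent: JC-1 transporter substrate. Compound dosing: single test compound dose, 6.6 µM final. Times: 10 min compound exposure, 25 °C. Detection: flow cytometry of retained JC-1 fluorescence. Read-out basis: efflux inhibition in percent versus controls. Controls: nicardipine and DMSO wells.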
# WT yeast gro inh: growth inhibition of WT yeast, mitochondrial fusion screen; mitochondrial fusion phenotypic screen, WT strain; inhibition, % at 10 µM; hit rate 2.1% among 190,000; AID 1362; in the data active means inhibition above about 58%; tested in S. cerevisiae
# Starred values were filed as active, the others as inactive; x = no result shown.
SMILES,RAM inhibit,ABCB1 inh,L major viab,ABCG2 inh,WT yeast gro inh
COc1cc(SC)ccc1C(=O)NCC1CCCO1 (stereo not drawn),1.2,0.8,-3.3,4.0,86.1*
Cc1ccc(C)c(N2CCN(C(=O)C3CCCCN3S(=O)(=O)c3ccc(F)cc3)CC2)c1 (stereo not drawn),1.9,0.1,5.0,0.0,64.3*
Cc1ccc(S(=O)(=O)NCCCN2CCOCC2)cc1C,2.8,0.3,88.5*,2.4,-1.5
Cc1cc(C)n(-c2cc(N3CCN(S(=O)(=O)c4ccc5ccccc5c4)CC3)ccc2[N+](=O)[O-])n1,7.3,2.1,59.3*,2.5,-4.1
CC(C)c1nc(N2CCCC2)c(C#N)c2c1CCCC2,0.7,0.1,-3.9,1.7,70.3*
Cc1cccc(N2CCN(C(=O)CCCSc3nc4ccccc4[nH]3)CC2)c1C,-0.1,1.5,20.2,2.9,2.3
COc1ccccc1NC(=O)c1ccc(-c2ccc(Br)cc2)o1,10.8*,0.0,-4.3,0.5,8.3
COc1cccc(/C=N/n2c(C)nc3ccccc32)c1OC,3.1,1.4,6.4,16.1,62.4*
Clc1ccc(-c2nc3ccccn3c2CN2CCCCC2)cc1,-0.2,2.0,76.8*,12.4,11.9
Clc1ncnc2scc(-c3ccc(Br)cc3)c12,2.7,2.1,93.5*,18.5,25.5
Cc1ccc(C(OCC(O)CNC(C)c2ccccc2)c2ccccc2)cc1 (stereo not drawn),0.8,1.1,77.0*,0.7,38.9
CSc1ccccc1NC(=O)COC(=O)c1ccc(O)cc1,0.9,0.1,-7.0,1.2,2.8
CCCC1=[N+](CC(=O)c2ccccc2)CCn2c(C)ccc21,0.5,-1.4,89.5*,1.8,-4.4
COc1ccccc1NS(=O)(=O)c1cccc(NC(=O)c2ccc3ccccc3n2)c1,5.4,0.9,43.0,11.4,29.8
O=C(COC(=O)C(Cc1ccccc1)NC(=O)c1ccccc1)c1ccccc1 (stereo not drawn),6.3,0.9,-4.9,2.0,-21.7
O=C(Nc1cccnc1)c1cccc(NC(=O)c2ccco2)c1,0.5,0.1,79.7*,0.3,12.8
O=C(N=C1SCC(=O)N1c1ccccc1Cl)c1ccccc1,1.4,-0.4,-3.5,-1.0,77.5*
Cc1ccc2cc(C)c3nnc(SCC(=O)Nc4nc5c(s4)CCCC5)n3c2c1,5.1,1.0,12.9,0.6,-24.6
COc1ccc(Cn2nnnc2CN(Cc2cc3ccc(C)cc3[nH]c2=O)C2CCCC2)cc1,4.5,5.5,82.4*,10.1,13.5
CCN(CC)CC(=O)n1c2c(c3ccccc31)CCCC2,-0.5,0.2,-4.0,0.1,13.4
COc1ccc(C(=O)/C=C/c2ccc(OC)cc2OC)c(O)c1,6.5,0.0,-5.4,6.5,16.4
CCOC(=O)C1(Cc2cccc(Cl)c2)CCCN(C2CCN(C(C)=O)CC2)C1 (stereo not drawn),-0.8,1.6,83.2*,2.8,5.3
CCOC(=O)c1ccc(NC(=O)CCc2nc(-c3ccccc3)no2)cc1,9.5*,0.0,1.7,13.1,30.5
CC(=O)N1CCN(c2ccc(NC(=O)C(C)Oc3ccc(Cl)cc3Cl)cc2)CC1 (stereo not drawn),0.0,0.8,-3.8,4.3,21.7
COCCCn1c(=S)[nH]c2c(sc3ccccc32)c1=O,3.8,-1.6,28.0,-4.8,33.6
SMILES,RAM inhibit,ABCB1 inh,L major viab,ABCG2 inh,WT yeast gro inh
N#Cc1ccccc1S(=O)(=O)N1CCN(c2cnccn2)CC1,-1.2,-0.3,4.1,-0.5,-9.7
Cc1ccccc1OCC(=O)Nc1ccccc1N1CCC(C)CC1,-0.1,1.2,8.6,21.4,65.2*
CC(C)NC(=O)COC(=O)c1cccc(NS(=O)(=O)/C=C/c2ccccc2)c1,5.6,0.4,-2.7,4.3,4.7
CC1=C(C(=O)Nc2ccccc2C)C(c2cccs2)NC(=S)N1 (stereo not drawn),4.4,0.6,-0.6,1.2,-3.5
Cc1nc2ccc(C(=O)N/N=C/c3cc([N+](=O)[O-])ccc3O)cc2[nH]1,-0.4,-1.4,-0.1,-1.9,0.7
CN1CCN(Cc2c(O)ccc3c(-c4ccccc4)cc(=O)oc23)CC1,0.8,-1.3,80.5*,-0.4,-8.5
Cc1cc(NC(=S)N(Cc2ccc(Cl)cc2)Cc2ccc(C(=O)O)cc2)ccc1Cl,4.5,-0.8,-4.9,-1.4,70.9*
CCOc1ccccc1NC(=O)C1=C(C)NC(=S)NC1c1cccs1 (stereo not drawn),9.8*,-0.1,5.8,-2.7,-7.2
Fc1ccc(N=C2NN=C(c3cc(F)ccc3F)CS2)cc1,1.8,-0.8,2.8,-3.8,80.1*
COc1ccc(Nc2ncnc3ccccc23)cc1,0.9,0.0,11.7,0.6,7.3
O=C(Nc1ccc2c(c1)S(=O)(=O)N=C1CCCCCN12)c1ccccc1Cl,3.2,0.7,-0.4,6.5,-4.4
Cc1ccc(NC(=S)Nc2nc(CC(=O)Nc3ccccc3)cs2)cc1,4.9,-0.7,6.1,-1.8,0.0
CCn1c(=O)c([N+](=O)[O-])c(NCC(O)c2ccccc2)c2ccccc21 (stereo not drawn),2.4,1.3,99.9*,3.3,-18.9
COc1ccc(C(=O)c2ncc(C(F)(F)F)cc2Cl)cc1,2.1,1.0,-17.7,2.8,-6.5
Fc1ccccc1CNCCC(Cc1ccccc1)c1ccc2c(c1)OCO2 (stereo not drawn),1.6,1.2,66.0*,1.3,37.2
CCCCN(CC)CCCNC(=O)c1cc2c(=O)n(C)c3ccccc3c2n1C,-0.3,0.2,80.4*,6.4,5.6
COc1ccccc1/C=C1\SC(=S)N(CC(=O)Nc2nnc(C)s2)C1=O,4.1,-1.4,-3.2,-2.3,2.8
CCOc1ccccc1N1CCN(C(=S)NC(=O)C23CC4CC(CC(C4)C2)C3)CC1,0.1,1.8,30.6,19.6,58.7*
CCC(C)(C)NC(=O)CN(C(=O)CCC(=O)Nc1ccccn1)c1ccc(F)c(Cl)c1,0.0,0.4,90.2*,1.7,11.9
CCN(CC)c1ccc(/C=N/N2CCN(Cc3ccccc3)CC2)c(O)c1,1.3,2.9,92.4*,13.7,56.8
Cc1ccc(C)c(N2CCN(C(=O)C3CCN(c4nnc(N5CCCC5=O)s4)CC3)CC2)c1,x,x,0.5,x,x
COc1ccc2c(c1)c1ncn(CCCN3CCOCC3)c(=O)c1n2C,1.4,0.4,54.6*,2.3,3.3
CCc1ccc(C(C)NC(=O)c2ncn[nH]2)cc1 (stereo not drawn),0.4,x,44.2,0.7,-22.5
O=C(NC(NNc1ccc([N+](=O)[O-])cc1)(C(F)(F)F)C(F)(F)F)c1ccc(Cl)cc1,0.8,0.4,3.6,2.5,78.4*
COc1cccc(C(=O)CSc2nnc(-c3cc(OC)cc(OC)c3)o2)c1,4.8,-0.7,-1.0,24.8,-4.5
CC(C(=O)NCc1ccco1)n1cc([N+](=O)[O-])cn1 (stereo not drawn),1.2,0.0,1.4,-1.9,-14.9
O=C1CCN(S(=O)(=O)c2cccs2)c2ccc(C(F)(F)F)cc2N1,1.7,0.1,-2.3,-0.4,-6.9
CCOc1ccc(-c2nnn(CC(=O)N3CCCC(C)C3)n2)cc1 (stereo not drawn),0.3,0.1,-4.8,0.6,-4.5
CN(C)c1ccc(C=C(c2nnnn2-c2ccccc2)c2nnnn2-c2ccccc2)cc1,3.0,0.9,4.3,-0.3,30.4
Cc1ccnc(NS(=O)(=O)c2ccc(NC(=O)C3C4C=CC(C4)C3C(=O)O)cc2)n1 (stereo not drawn),0.5,0.6,-2.8,7.0,9.1
